Results collected from several papers.
Target: Serine/threonine-protein kinase SBK1 (SBK1, Homo sapiens, UniProt Q52WX2)

SMILES | read-out | method | tested at | remaining binding [%]
CN(C)c1nccc(-c2cnn3ncccc23)n1 | binding | – | 1 µM | 100
Nc1ncc2c(n1)-c1c([nH]c3ccc(C#CC4CC4)cc13)CCCC2 | binding | competition with immobilised ligand | 1 µM | 100
CCOC(=O)c1cc2cc(-c3cc(C(=O)NCc4ccc(C(=O)O)cc4)nn3C)ccc2[nH]1 | cell-free assay | competition with immobilised ligand | 0.1 µM | 90
C[C@H]1CCN(c2nccc(-c3cnn4ncccc34)n2)C1 | binding | – | 1 µM | 78
O=C(c1ccc(Nc2nccc(-c3cc4ccccc4s3)n2)cc1)N1CCC(N2CCCC2)CC1 | binding | competition with immobilised ligand | 1 µM | 88
CO[C@@H](C)c1c(Nc2ccc([C@H](N(C)C(=O)C3CCS(=O)(=O)CC3)C(F)(F)F)cc2)cnc2cc(Cl)nn12 | cell-free assay | competition with immobilised ligand | 1 µM | 100
F[C@@H]1CCN(c2nccc(-c3cnn4ncccc34)n2)C1 | binding | – | 1 µM | 100
O=C(NCCCN1CCOCC1)c1ccc(Nc2ncc(Cl)c(-c3ccc(Cl)s3)n2)cc1 | binding | competition with immobilised ligand | 1 µM | 52
FC(F)(F)Oc1cccc(-c2cnc3ccc(-c4ccncc4)nn23)c1 | binding | competition with immobilised ligand | 5 µM | 85
N[C@H]1CCN(c2nccc(-c3cnn4ncccc34)n2)C1 | binding | – | 1 µM | 83
O=C(Nc1c[nH]nc1C(=O)NC1CCNCC1)c1cc(F)cc(F)c1 | binding | competition with immobilised ligand | 1 µM | 100
COc1cnc(Nc2cccc(S(N)(=O)=O)c2)nc1N1CCN(c2ccccc2)CC1 | binding | competition with immobilised ligand | 1 µM | 96
C[C@H](c1cccc(C#N)c1)n1cc(Cl)cc(C(N)=O)c1=N | cell-free assay | competition with immobilised ligand | 1 µM | 83
O=C(c1ccc(Nc2ncc(Cl)c(-c3ccc(Cl)s3)n2)cc1)N1CCC(N2CCCC2)CC1 | binding | competition with immobilised ligand | 1 µM | 48
COc1cnc(Nc2cccc(S(N)(=O)=O)c2)nc1N1CCN(c2ccccc2)C(=O)C1 | binding | competition with immobilised ligand | 1 µM | 61
CCC(=O)N[C@H]1CC[C@@H](C(=O)N(C)c2ccc(-c3nc4ccccc4o3)cc2)C1 | cell-free assay | competition with immobilised ligand | 1 µM | 94
Cc1cnn2ncc(-c3ccnc(N(C)C)n3)c2c1 | binding | – | 1 µM | 83
C=CC(=O)N1CCC(C(=O)NCC(=O)N2CCN(c3nc(-c4cnc(N)nc4C(F)F)nc(N4CCOCC4)n3)CC2)CC1 | binding | competition with immobilised ligand | 1 µM | 100
CN(c1nccc(-c2cnn3ncccc23)n1)C1CC1 | binding | – | 1 µM | 100
Cc1c[nH]c2nccc(Oc3c(F)cc(Nc4cc(Cl)nc(N)n4)cc3F)c12 | cell-free assay | competition with immobilised ligand | 0.1 µM | 94
CN(C)c1ncc(F)c(-c2cnn3ncccc23)n1 | binding | – | 1 µM | 66
CCCOc1ccc([C@H]2[C@H](C(=O)O)[C@@H](c3ccc4c(c3)OCO4)CN2CC(=O)Nc2c(CC)cccc2CC)cc1 | cell-free assay | competition with immobilised ligand | 1 µM | 78
